Measured values taken from ChEMBL document CHEMBL4725329, “Anti-proliferative potential of triphenyl substituted pyrimidines against MDA-MB-231, HCT-116 and HT-29 cancer cell lines” (Bioorg Med Chem Lett, 2020).

Experiments:
MDA-MB-231 = assay: Antiproliferative activity against human MDA-MB-231 cells assessed as inhibition of cell proliferation measured after 48 hrs by MTT assay; type: functional, cell-based; conditions: MDA-MB-231, 48 h
Procedure, shortened: (§1)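 Cells were exposed to test compounds at 1, 5, 10 and 25 µM for 48 h, with each concentration run in triplicate. Untreated cells served as control. Cell viability was measured and IC₅₀ values were derived as mean ± SD of three independent experiments.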

HCT-116 [1] = assay: Antiproliferative activity against human HCT-116 cells assessed as inhibition of cell proliferation measured after 48 hrs by MTT assay; type: functional, cell-based; conditions: HCT-116, 48 h; procedure, shortened: as §1
HT-29 = assay: Antiproliferative activity against human HT-29 cells assessed as inhibition of cell proliferation measured after 48 hrs by MTT assay; type: functional, cell-based; conditions: HT-29, 48 h; procedure, shortened: as §1
Tubulin (Homo sapiens) [2] = molecular target: T1, Tubulin (Homo sapiens) (UniProt P68371+Q9H4B7+P0DPH7+P68366+Q13509+Q71U36+P04350+Q3ZCM7+P07437+P68363+Q9BQE3+Q6PEY2+Q13885+Q9BVA1+Q9BUF5); assay: Inhibition of tubulin polymerization in human HCT-116 cells assessed as cell cycle arrest at G1/G0 phase at 12.5 uM measured after 24 hrs by propidium iodide staining based analysis; set-up: scale not given: the % may be the effect or the level left
Tubulin (Homo sapiens) [3] = molecular target: T1, Tubulin (Homo sapiens); assay: Inhibition of tubulin polymerization in human HCT-116 cells assessed as cell cycle arrest at G2/M phase at 12.5 uM measured after 24 hrs by propidium iodide staining based analysis; set-up: scale not given: the % may be the effect or the level left
HCT-116 [4] = assay: Induction of apoptosis in human HCT-116 cells assessed as live cells at 5 uM measured after 24 hrs by annexin-V/FITC staining based flow cytometry analysis (reference value: 97.1 %); type: functional
HCT-116 [5] = assay: Induction of apoptosis in human HCT-116 cells assessed as early apoptotic cells at 5 uM measured after 24 hrs by annexin-V/FITC staining based flow cytometry analysis (reference value: 0.3 %); type: functional
HCT-116 [6] = assay: Induction of apoptosis in human HCT-116 cells assessed as late apoptotic cells at 5 uM measured after 24 hrs by annexin-V/FITC staining based flow cytometry analysis (reference value: 2.4 %); type: functional
HCT-116 [7] = assay: Induction of apoptosis in human HCT-116 cells assessed as necrotic cells at 5 uM measured after 24 hrs by annexin-V/FITC staining based flow cytometry analysis (reference value: 0.2 %); type: functional

COc1cc(-c2cc(-c3ccc(Cl)cc3)nc(-c3ccccc3)n2)cc(OC)c1OC
IC50 (MDA-MB-231): > 25 µM
IC50 (HCT-116 [1]): 7.98 µM
IC50 (HT-29): 6.23 µM

COc1ccc(-c2cc(-c3cc(OC)c(OC)c(OC)c3)nc(-c3ccccc3)n2)cc1
IC50 (MDA-MB-231): 3.39 µM
IC50 (HCT-116 [1]): 4.78 µM
IC50 (HT-29): 4.23 µM
Activity (Tubulin (Homo sapiens) [2]): 5.6%
Activity (Tubulin (Homo sapiens) [3]): 88.8%
Activity (HCT-116 [4]): 28.3%
Activity (HCT-116 [5]): 22.5%
Activity (HCT-116 [6]): 48.3%
Activity (HCT-116 [7]): 0.9%

COc1cc(-c2cc(-c3cccc4ccccc34)nc(-c3ccccc3)n2)cc(OC)c1OC
IC50 (MDA-MB-231): 3.24 µM
IC50 (HCT-116 [1]): 4.93 µM
IC50 (HT-29): 4.73 µM
Activity (Tubulin (Homo sapiens) [2]): 78.5%
Activity (Tubulin (Homo sapiens) [3]): 8.1%
Activity (HCT-116 [4]): 23.7%
Activity (HCT-116 [5]): 26.4%
Activity (HCT-116 [6]): 49.6%
Activity (HCT-116 [7]): 0.3%

COc1cc(-c2cc(-c3ccc(C)cc3)nc(-c3ccccc3)n2)cc(OC)c1OC
IC50 (MDA-MB-231): 5.11 µM
IC50 (HCT-116 [1]): 15.7 µM
IC50 (HT-29): > 25 µM

COc1cc(-c2cc(-c3cccc([N+](=O)[O-])c3)nc(-c3ccccc3)n2)cc(OC)c1OC
IC50 (MDA-MB-231): 2.44 µM
IC50 (HCT-116 [1]): > 25 µM
IC50 (HT-29): > 25 µM

COc1cc(-c2cc(-c3cccs3)nc(-c3ccccc3)n2)cc(OC)c1OC
IC50 (MDA-MB-231): 5.11 µM
IC50 (HCT-116 [1]): 17 µM
IC50 (HT-29): > 25 µM

COc1ccc(-c2cc(-c3cc(OC)c(OC)c(OC)c3)nc(-c3ccccc3)n2)c(OC)c1
IC50 (MDA-MB-231): 1.44 µM
IC50 (HCT-116 [1]): > 25 µM
IC50 (HT-29): > 25 µM

COc1cc2c(c(OC)c1OC)-c1ccc(OC)c(=O)cc1[C@@H](NC(C)=O)CC2 [COLCHICINE]
IC50 (MDA-MB-231): 0.93 µM
IC50 (HCT-116 [1]): 5.13 µM
IC50 (HT-29): 5.19 µM
Activity (HCT-116 [4]): 38.8%
Activity (HCT-116 [5]): 1.9%
Activity (HCT-116 [6]): 56.4%
Activity (HCT-116 [7]): 2.9%

COc1cc(-c2cc(-c3ccc(O)cc3O)nc(-c3ccccc3)n2)cc(OC)c1OC
IC50 (MDA-MB-231): 0.81 µM
IC50 (HCT-116 [1]): 5.89 µM
IC50 (HT-29): 4.96 µM
Activity (Tubulin (Homo sapiens) [2]): 11.3%
Activity (Tubulin (Homo sapiens) [3]): 79.5%
Activity (HCT-116 [4]): 28.7%
Activity (HCT-116 [5]): 35.4%
Activity (HCT-116 [6]): 35.2%
Activity (HCT-116 [7]): 0.6%

COc1cc(-c2cc(-c3ccc(Br)cc3)nc(-c3ccccc3)n2)cc(OC)c1OC
IC50 (MDA-MB-231): > 25 µM
IC50 (HCT-116 [1]): 4.32 µM
IC50 (HT-29): 3.17 µM

COc1cc(-c2cc(-c3ccc(O)cc3)nc(-c3ccccc3)n2)cc(OC)c1OC
IC50 (MDA-MB-231): 1.6 µM
IC50 (HCT-116 [1]): 11.8 µM
IC50 (HT-29): 11.3 µM

COc1cc(-c2cc(-c3cccc(O)c3)nc(-c3ccccc3)n2)cc(OC)c1OC
IC50 (MDA-MB-231): 1.99 µM
IC50 (HCT-116 [1]): 20.4 µM
IC50 (HT-29): > 25 µM

COc1cc(-c2cc(-c3ccccc3)nc(-c3ccccc3)n2)cc(OC)c1OC
IC50 (MDA-MB-231): 5.87 µM
IC50 (HCT-116 [1]): 9.95 µM
IC50 (HT-29): 7.93 µM

COc1cc(-c2cc(-c3ccc(N)cc3)nc(-c3ccccc3)n2)cc(OC)c1OC
IC50 (MDA-MB-231): 1.01 µM
IC50 (HCT-116 [1]): 12.3 µM
IC50 (HT-29): > 25 µM
